# Experimental data pooled from the literature.
# Compare with care: the assays were run in different laboratories.
# Target: Phosphatidylinositol 4,5-bisphosphate 3-kinase catalytic subunit gamma isoform (PIK3CG, Homo sapiens, UniProt P48736)
SMILES,test,conditions,quantity,result
CCCCC(=O)Nc1ccc(-c2ccc3ncn(CCC)c(=O)c3c2)cn1,"binding, competition with immobilised ligand",0.5 µM,remaining binding,100%
COc1ccc2oc(-c3ccc4nc(N)oc4c3)c/c(=N\c3ccccc3NC(=O)CCN)c2c1,"enzyme activity, inhibitor",1 µM,remaining activity,98%
CO[C@@H]1[C@H](N(C)C(=O)c2ccccc2)C[C@H]2O[C@]1(C)n1c3ccccc3c3c4c(c5c6ccccc6n2c5c31)C(=O)NC4,"enzyme activity, inhibitor",1 µM,inhibition,34%
C[C@H]1CC[C@H](n2c3cnccc3c3cnc(Nc4ccc5c(n4)CCN(C(=O)CO)C5)nc32)CC1,cell-free assay,1 µM,remaining signal,47%
CC#CC(=O)N1CCC[C@H]1c1nc(-c2ccc(C(=O)Nc3ccccn3)cc2)c2c(N)nccn12,"enzyme activity, inhibitor",1 µM,inhibition,0%
COc1ccc2[nH]c3c4[nH]c5ccc(OC)cc5c4c4c(c3c2c1)C(=O)NC4=O,binding,1 µM,remaining binding,87%
Cc1nc(NC(=O)N2CCC[C@H]2C(N)=O)sc1-c1ccnc(C(C)(C)C(F)(F)F)c1,"enzyme activity, inhibitor, ADP detection",10 µM,inhibition,73.3%
N#Cc1ccc(NC(=O)Nc2ccccc2)cc1,"cell-free assay, competition with immobilised ligand",25 µM,remaining binding,77%
C#Cc1cnc(Nc2ccnc(CO)c2)nc1Nc1ccccc1S(C)(=O)=NC#N (stereo not shown),cell-free assay,1 µM,remaining signal,15%
C1=C/COCc2cc(ccc2OCCN2CCCC2)Nc2nccc(n2)-c2cccc(c2)COC/1,binding,0.1 µM,remaining binding,4.3%
